Where only a bound is given, the exact number is not on record here.

The subject of the first assay is Seed linoleate 15-lipoxygenase (Glycine max). Briefly: Compound was tested for the percent of inhibition against soybean 15-LO (at 100 uM).
By inhibition is commonly meant the percentage by which the read-out fell short of the control. `O=C(NO)c1ccc(-c2ccccc2)cc1` displayed an inhibition of 30%.

Another assay addresses T1, Polyunsaturated fatty acid 5-lipoxygenase (Rattus norvegicus) (UniProt P12527).
T1 sequence (whole entry): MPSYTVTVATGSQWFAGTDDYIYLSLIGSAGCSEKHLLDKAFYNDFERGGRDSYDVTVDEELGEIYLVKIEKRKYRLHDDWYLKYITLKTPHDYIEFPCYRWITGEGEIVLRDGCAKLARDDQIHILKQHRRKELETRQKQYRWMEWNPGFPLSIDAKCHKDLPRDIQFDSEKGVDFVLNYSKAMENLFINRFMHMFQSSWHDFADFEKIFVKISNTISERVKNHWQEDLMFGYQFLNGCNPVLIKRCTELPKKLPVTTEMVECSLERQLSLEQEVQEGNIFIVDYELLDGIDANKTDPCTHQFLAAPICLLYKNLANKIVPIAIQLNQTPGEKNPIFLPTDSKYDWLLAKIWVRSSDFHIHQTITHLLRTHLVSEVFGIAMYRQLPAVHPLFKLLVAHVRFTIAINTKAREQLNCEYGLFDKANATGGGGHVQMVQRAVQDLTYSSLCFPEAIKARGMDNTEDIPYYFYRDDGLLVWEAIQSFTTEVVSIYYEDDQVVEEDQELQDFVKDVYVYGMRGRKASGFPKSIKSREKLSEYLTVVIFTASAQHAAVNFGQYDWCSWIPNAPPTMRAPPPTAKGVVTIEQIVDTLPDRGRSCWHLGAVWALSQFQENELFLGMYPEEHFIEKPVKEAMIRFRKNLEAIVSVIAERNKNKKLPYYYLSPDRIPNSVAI
Briefly: Percent inhibition against RBL-1 5-LO in vitro at 10 uM. The format is cell-based. In a few lines: (§1)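 200-μL incubations held the 20000g supernatant of 1.5 million homogenized RBL-1 cells plus compound. Radiolabeled arachidonic acid started the reaction; acidification and ether extraction ended it. Product was resolved by TLC and counted by liquid scintillation, in triplicate. Inhibition was taken from the ratio of product formed with and without inhibitor.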
`CCCCCCCCCOc1ccc2cc(C(=O)NO)ccc2c1`: the inhibition is 33%. Molecule `CCCCCCCCCCCCOc1ccc2cc(C(=O)NO)ccc2c1` had an inhibition of 11%.

For another assay, the target named is T2, Polyunsaturated fatty acid 5-lipoxygenase (Rattus norvegicus, UniProt P12527).
T2 sequence (P12527 whole entry): T1 sequence (whole entry)
Briefly: Compound was tested for its inhibition activity against the 5-LO in isolated enzyme. Put shortly: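 5-LO from the 20000g supernatant of 1.5 million homogenized RBL-1 cells, in 200-μL incubations across a range of compound concentrations. Reaction started with radiolabeled arachidonic acid and stopped by acidification and ether extraction. Products were separated from substrate by TLC and counted by liquid scintillation, in triplicate.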
As a reminder, the IC50 is the concentration that inhibits the measured activity by half. Higher therefore signals a need for much substance. Take `O=C(NO)c1ccc(-c2ccccc2)cc1`: half-maximal inhibition (IC50) was put at 4 µM. In other words, the single-digit micromolar range.

The next assay concerns the target T1, Polyunsaturated fatty acid 5-lipoxygenase (Rattus norvegicus). Briefly: Percent inhibition against RBL-1 5-LO in vitro at 100 uM. The format is cell-based. Put shortly: as §1
The molecule `O=S(=O)(NO)c1ccc2ccccc2c1` had an inhibition of 51%. Take `O=C(CO)c1ccc2ccccc2c1`: the inhibition was found to be 15%.

A further assay addresses T3, Polyunsaturated fatty acid lipoxygenase ALOX12 (Homo sapiens) (UniProt P18054).
T3 sequence (whole entry): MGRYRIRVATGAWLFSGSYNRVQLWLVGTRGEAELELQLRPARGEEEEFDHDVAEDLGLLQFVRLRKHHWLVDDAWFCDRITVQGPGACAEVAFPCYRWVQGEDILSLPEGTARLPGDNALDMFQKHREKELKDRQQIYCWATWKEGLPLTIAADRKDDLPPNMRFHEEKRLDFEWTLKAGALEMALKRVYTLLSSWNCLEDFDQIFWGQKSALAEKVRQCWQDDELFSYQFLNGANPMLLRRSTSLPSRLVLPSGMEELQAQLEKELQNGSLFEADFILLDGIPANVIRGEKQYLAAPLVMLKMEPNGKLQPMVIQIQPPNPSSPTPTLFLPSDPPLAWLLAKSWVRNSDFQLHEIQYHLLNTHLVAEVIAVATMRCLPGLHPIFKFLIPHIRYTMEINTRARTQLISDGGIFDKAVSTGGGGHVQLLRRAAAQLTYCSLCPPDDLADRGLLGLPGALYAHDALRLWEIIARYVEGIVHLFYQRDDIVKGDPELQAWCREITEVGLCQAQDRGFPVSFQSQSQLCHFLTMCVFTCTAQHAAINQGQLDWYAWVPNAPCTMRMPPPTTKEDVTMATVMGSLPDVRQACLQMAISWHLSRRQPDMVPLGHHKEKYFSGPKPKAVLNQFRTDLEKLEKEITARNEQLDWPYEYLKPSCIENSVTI
Briefly: Compound was tested for the percent of inhibition against 12-LO at 10 uM. Format: functional. In a few lines: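 The RBL-1 enzyme was replaced by human platelet 12-lipoxygenase, soybean 15-lipoxygenase or sheep seminal vesicle cyclooxygenase. Reactions were started with radiolabeled arachidonic acid and stopped by acidification and ether extraction. Products were separated by TLC and counted by liquid scintillation, in triplicate. Inhibition was taken from the ratio of product formed with and without inhibitor.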
As to `O=C(NO)c1ccc(-c2ccccc2)cc1`, the inhibition worked out at 86%.

For another assay, the target named is T1, Polyunsaturated fatty acid 5-lipoxygenase (Rattus norvegicus). Briefly: Percent inhibition against RBL-1 5-LO in vitro at 300 uM. Format: cell-based. In a few lines:
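20000g supernatant from 1.5 million homogenized RBL-1 cells, with test compound, in 200-μL incubations. Reactions were started with radiolabeled arachidonic acid and stopped by acidification and ether extraction. Products were separated from unconverted substrate by TLC and counted by liquid scintillation. Inhibition was taken from product formed with versus without inhibitor. Run in triplicate.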
In turn, `O=C(O)c1ccc2ccccc2c1` returned an inhibition of 0%. In turn, `NC(=O)c1ccc2ccccc2c1` came in with an inhibition of 9%. The molecule `NNC(=O)c1ccc2ccccc2c1` had an inhibition of 6%. On the same count and under the same terms, in the case of `CO/C(=N\O)c1ccc2ccccc2c1` it was 74%.

For a further assay, the target named is Prostaglandin G/H synthase 1 (Ovis aries) (UniProt P05979). Briefly: Compound was tested for the percent of inhibition against sheep seminal vesicle cyclooxygenase at 100 uM.
Chain of Prostaglandin G/H synthase 1 (Ovis aries) (P05979 whole entry, looked up): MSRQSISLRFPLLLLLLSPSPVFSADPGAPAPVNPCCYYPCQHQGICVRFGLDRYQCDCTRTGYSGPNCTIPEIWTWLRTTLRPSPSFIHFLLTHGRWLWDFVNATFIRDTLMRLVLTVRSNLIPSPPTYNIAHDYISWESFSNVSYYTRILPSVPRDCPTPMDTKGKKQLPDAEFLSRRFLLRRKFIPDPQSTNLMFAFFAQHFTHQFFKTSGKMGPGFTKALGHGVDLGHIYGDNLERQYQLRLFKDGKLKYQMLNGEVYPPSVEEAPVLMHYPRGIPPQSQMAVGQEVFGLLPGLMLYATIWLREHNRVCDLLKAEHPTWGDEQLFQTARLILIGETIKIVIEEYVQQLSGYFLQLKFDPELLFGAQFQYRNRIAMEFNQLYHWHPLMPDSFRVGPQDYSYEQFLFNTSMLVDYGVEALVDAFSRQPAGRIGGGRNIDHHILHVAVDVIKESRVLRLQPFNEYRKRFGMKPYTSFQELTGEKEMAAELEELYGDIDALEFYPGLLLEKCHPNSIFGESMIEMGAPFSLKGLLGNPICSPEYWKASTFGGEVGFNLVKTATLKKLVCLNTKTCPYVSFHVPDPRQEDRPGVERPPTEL
Take `O=C(NO)c1ccc(-c2ccccc2)cc1`: the inhibition is 50%.

In another assay the target is T2, Polyunsaturated fatty acid 5-lipoxygenase. Briefly: In vitro inhibitory activity against RBL-1 5-LO. The format is cell-based.
With `O=C(CCCc1ccccc1)NO` [PHENYLBUTYRYLHYDROXAMIC ACID], the concentration for half-maximal inhibition (IC50) turned out to be 27 µM.

In turn, `O=C(C#Cc1ccccc1)NO` gave an IC50 of 46 µM. The same measure, in the same setting: then `O=C(Cc1ccc2ccccc2c1)NO`, with 19 µM. With `Cc1cc(C)c(-c2ccc(C(=O)NO)cc2)c(C)c1`, the concentration for half-maximal inhibition (IC50) is 0.29 µM. `O=C(NO)c1ccc([N+](=O)[O-])cc1` yielded an IC50 of 23 µM. The molecule `O=C(NO)c1ccccc1` [BENZOHYDROXAMATE] gave a 50% inhibitory concentration (IC50) of 110 µM.

As to `CC(C)N(O)C(=O)/C=C/c1ccc2ccccc2c1`, it took 0.082 µM to reach half-maximal inhibition (IC50). With `O=C(NO)c1ccc(C(F)(F)F)cc1`, inhibition was half-maximal at 27 µM (IC50). This IC50 is about 330-fold higher than that of the molecule before.

The molecule `Nc1ccc(C(=O)NO)cc1` yielded an IC50 of more than 400 µM. `O=C(NO)c1ccc(-c2cccc3ccccc23)cc1` came in with a half-maximal inhibitory concentration (IC50) of 0.18 µM. On to `O=C(Cc1cccc2ccccc12)NO`, for which the IC50 was determined as 27 µM. As to `O=C(Cc1ccccc1)NO` [PHENYLACETOHYDROXAMIC ACID], half-maximal inhibition (IC50) required 300 µM. Consider `CCCCC/C=C\CCOc1ccc2cc(C(=O)NO)ccc2c1`, for which the half-inhibitory concentration (IC50) worked out at 2.9 µM. `C/C(=C\C(=O)N(C)O)c1ccc2ccccc2c1` displayed a half-inhibitory concentration (IC50) of 0.12 µM. This IC50 is about 24-fold lower than that of the molecule before. Regarding `CCCCCCCOc1ccc2cc(C(=O)NO)ccc2c1`, the half-maximal inhibitory concentration (IC50) came out at 6.5 µM. Same read-out and setting: then `O=C(NO)c1ccc(O)cc1`, with 190 µM. Take `Cc1cc(C)c(-c2ccc(C(=O)N(C)O)cc2)c(C)c1`: inhibition was half-maximal at 0.064 µM (IC50). On to `O=C(/C=C/c1ccc2ccccc2c1)N(O)c1ccccc1`, for which the IC50 is 0.052 µM. `COc1ccc2cc(C(=O)NO)ccc2c1` had an IC50 of 8.2 µM. Compared with the last molecule, the IC50 is about 160-fold higher. For the molecule `CCCCCCCCOc1ccc2cc(C(=O)NO)ccc2c1`, the IC50 came to 7.1 µM. Still for that read-out and setting: then `O=C(NO)c1ccc(-c2ccc3ccccc3c2)cc1`, with 0.33 µM; and `O=C(NO)c1ccc(Br)cc1`, with 14 µM. For the molecule `Cc1ccc(C(=O)NO)cc1`, the IC50 amounted to 65 µM.

In turn, `C/C(=C\c1ccc2ccccc2c1)C(=O)N(C)O` displayed a half-inhibitory concentration (IC50) of 0.47 µM. Molecule `N#Cc1ccc(C(=O)NO)cc1` returned a half-maximal inhibitory concentration (IC50) of 61 µM. This IC50 is about 130-fold higher than that of the molecule before. Turning to `Cc1cc(C)c(-c2ccc(/C=C/C(=O)N(C)O)cc2)c(C)c1`, the IC50 was 0.022 µM. This IC50 is about 2800-fold lower than that of the molecule before. Take `O=C(CCc1ccccc1)NO`: the midpoint of inhibition, the IC50, lay at 87 µM. This IC50 lies about 4000-fold higher than the previous one. Take `O=C(/C=C/c1ccccc1)NO`: the IC50 came to 12 µM. Turning to `O=C(NO)c1ccc2ccccc2c1`, the IC50 is 14 µM.

As for `O=C(NO)c1ccc(I)cc1`, the half-maximal inhibitory concentration (IC50) was determined as 15 µM. Still for that read-out and setting: in the case of `CN(O)C(=O)/C=C/c1ccc2ccccc2c1` it was 0.1 µM; in that of `O=C(/C=C\c1ccccc1)NO`, 31 µM; in that of `O=C(/C=C/c1ccc2ccccc2c1)N(O)C1CCCCC1`, 0.1 µM.

In turn, `O=C(NO)c1cccc2ccccc12` registered an IC50 of 43 µM.

The molecule `CN(O)C(=O)c1ccc2ccccc2c1` registered a half-maximal inhibitory concentration (IC50) of 1.3 µM.

The next assay has as its target T1, Polyunsaturated fatty acid 5-lipoxygenase (Rattus norvegicus). Briefly: Percent inhibition against RBL-1 5-LO in vitro at 30 uM. Format: cell-based. In a few lines:
as §1
Turning to `CN(O)S(=O)(=O)c1ccc2ccccc2c1`, the inhibition was 6%.

Consider `CONC(=O)c1ccc2ccccc2c1`, for which the inhibition came to 0%.

For another assay the target is unchanged. Briefly: Compound was tested for the percent of inhibition against 5-LO at 10 uM. Put shortly:
as §1
`O=C(NO)c1ccc(-c2ccccc2)cc1` returned an inhibition of 86%.

Another assay concerns the target T2, Polyunsaturated fatty acid 5-lipoxygenase. Briefly: Compound was tested for its inhibition activity against 5-LO of the whole cell in vitro in rat.
For the molecule `O=C(NO)c1ccc(-c2ccccc2)cc1`, the IC50 worked out at 3.3 µM.

The values are drawn from ChEMBL document CHEMBL1123703, “Hydroxamic acid inhibitors of 5-lipoxygenase” (J Med Chem, 1987).
